High-throughput results from PubChem BioAssay.
An excerpt weighted towards active compounds, which were near 2.6% of everything screened.
OXTR potentiate = potentiators of human oxytocin receptor | 0.061% of 320,000 active | CHO-OTR cells, Fluo-8 calcium fluorescence, potentiator mode; 0% = oxytocin EC15, 100% = EC100 | activation, % at 3 µM | P30559;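 active = activation above that plate's cutoff, the mean activation of tested compounds plus 3 SD, cut at about 6.6% in these data, passing the limit was not always enough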;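 note: 100% uses oxytocin at 75 nM as the full agonist control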
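Measured by – Fluo-8 calcium dye fluorescence · Test system – human OTR in CHO cells · Dosing – one concentration, 3.0 µM compound · Controls – EC15 oxytocin alone as 0%, 75 nM oxytocin as 100% · Evaluation – normalized max/min fluorescence ratio, % activation · Timing – 6 min pre-incubation, 100 s read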
OXTR agonist = agonists of human oxytocin receptor; 0.32% of 320,000 active; AID 2435; activation, % at 3 µM; P30559; CHO-OTR cells, Fluo-8 calcium fluorescence; normalized: DMSO 0%, oxytocin 100%;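 active = activation above the mean of all tested compounds plus 3 SD, cutoff set per screening run, cut at about 20% in these data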;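 note: peak over basal fluorescence ratio from a 100 s FLIPR kinetic read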
CHO parental Ca = signal in parental CHO cells, OX1R antagonist counter-screen | 0.63% of 330,000 active | parental CHO-K1, ATP-induced calcium, Fluo-8 fluorescence | AID 463079 | inhibition, % at 5.6 µM;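 active = inhibition above that plate's mean sample inhibition plus 3 SD, cut at about 26% in these data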;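 note: 0% = ATP-challenged DMSO wells and 100% = DMSO wells without ATP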
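Assay system – parental CHO cells · Reagent – ATP stimulus · Detection – intracellular calcium via Fluo-8 no-wash fluorescent dye · Evaluation – percent inhibition of ATP-evoked calcium rise, normalized to controls · Controls – ATP wells versus no-ATP DMSO wells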
OX1R antag-1 = blocks the human orexin 1 receptor; O43613; OX1R-expressing cells, FRET antagonist read-out; inhibition, % at 6.6 µM; 1.8% of 330,000 active; AID 485270; in the data active = inhibition mostly above about 38%, no sharp cut-off; inactive = mostly below about 40%;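 note: 0% = agonist challenge alone and 100% = reference antagonist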
V1aR counter = activates human V1a receptor in oxytocin agonist counter-screen | 0.25% of 320,000 active | P37288 | activation, % at 3 µM | CHO-V1R cells, Fluo-8 calcium fluorescence, agonist mode; 0% DMSO, 100% 3 nM vasopressin;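 active = activation above the mean activation of all tested compounds plus 3 SD, per screening run, cut at about 20% in these data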;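 note: signal is peak over basal fluorescence ratio across a 100 second FLIPR read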
Target sequence (P37288 whole entry, looked up): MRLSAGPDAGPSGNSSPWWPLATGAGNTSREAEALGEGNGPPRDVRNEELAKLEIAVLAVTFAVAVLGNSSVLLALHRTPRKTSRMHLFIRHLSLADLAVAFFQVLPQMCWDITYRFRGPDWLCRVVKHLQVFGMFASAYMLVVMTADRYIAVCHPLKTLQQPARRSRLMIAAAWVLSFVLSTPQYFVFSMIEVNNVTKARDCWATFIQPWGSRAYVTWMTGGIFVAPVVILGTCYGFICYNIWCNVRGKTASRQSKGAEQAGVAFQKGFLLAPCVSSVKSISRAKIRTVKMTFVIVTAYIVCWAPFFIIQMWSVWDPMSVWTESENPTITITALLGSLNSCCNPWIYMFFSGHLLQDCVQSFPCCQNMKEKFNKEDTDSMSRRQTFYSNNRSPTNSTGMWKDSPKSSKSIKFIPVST
OX1R antag-2 = blocks the human orexin 1 receptor | O43613 | CHO/OX1R cells, Fluo-8 calcium fluorescence, orexin A | inhibition, % at 5 µM | 0.43% of 330,000 active | AID 434989;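 active = inhibition above its plate's threshold, mean inhibition of all tested compounds on the plate plus 3 SD, cut at about 37% in these data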;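 note: 0% = orexin A challenge wells and 100% = SB-334867-A antagonist wells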
OX1R Fluo8 conf = confirmation of human orexin 1 receptor antagonists; shares compounds with OX1R antag-2; CHO/OX1R cells, orexin A calcium Fluo-8 fluorescence; inhibition, % at 5 µM; 38% of 1,100 active; in the data active = inhibition above about 29%;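 note: 0% = agonist challenge alone and 100% = reference antagonist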
CHO Ca triplic = counter-screen for OX1R antagonists: effect in parental CHO cells. shares compounds with OX1R antag-2. parental CHO-K1, ATP-induced calcium, Fluo-8 fluorescence. inhibition, % at 5.6 µM. 9.3% of 1,100 active. AID 492965;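 active = inhibition above a per-plate limit, the mean inhibition of that plate's test compounds plus 3 SD, cut at about 25% in these data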;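 note: 0% = ATP challenge with DMSO and 100% = DMSO without ATP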
An asterisk follows results filed as active; x = not tested or not shown.

SMILES	OXTR potentiate	OXTR agonist	CHO parental Ca	OX1R antag-1	V1aR counter	OX1R antag-2	OX1R Fluo8 conf	CHO Ca triplic
COc1ccc(/C=C2\SC(=S)N(c3cccnc3)C2=O)cc1	-4	1	-1	20	0	-22	x	x
O=C(Oc1ccc(Cl)c2cccnc12)N1CCCCC1	-6	-2	-5	26	-1	90*	-15	-4
Cc1cc(F)cc(C)c1Cn1cnc2c(cnn2C(C)(C)C)c1=O	-4	-2	-13	12	5	-14	x	x
Cc1ccc(O)c(NC(=O)c2noc3c2CCc2ccccc2-3)c1	-1	2	-15	67	0	31	21	4
O=Cc1ccc(OC(=O)Cc2ccc(F)cc2)cc1	-13	0	6	10	0	2	x	x
O=C(COc1ccc(Cl)cc1Br)NCC(c1ccco1)N1CCCC1 (stereo not given)	-8	1	-15	8	1	-32	x	x
Cc1cccc(OCCCC(=O)Nc2ccc(Cl)c(S(=O)(=O)N3CCOCC3)c2)c1	-12	11	-12	7	11	35	7	8
Cc1nnc(N/N=C/c2ccccc2F)n1N	-15	4	0	30	1	-5	x	x
O=C(N/C(=C/c1cccc(Br)c1)c1nc(=S)[nH][nH]1)c1ccccc1	-4	2	9	32	0	33	49*	12
COc1cc(OC)cc(C(=O)Nc2cccc3c2CCCC3)c1	-19	-2	8	3	-1	6	x	x
O=C(N/N=C/c1ccco1)c1cc(-c2ccc(Cl)s2)[nH]n1	-22	0	-4	56	0	-2	x	x
O=C(CSc1cn(CCNC(=O)c2ccc3ccccc3c2)c2ccccc12)NCc1ccco1	-5	1	13	29	3	22	2	-11
Cc1ccc(CC(NC(=O)C2CCCCC2)C(=O)O)cc1 (stereo not given)	x	x	-2	0	x	0	x	x
C=Cc1ccc(N=Cc2c(O)ccc3ccccc23)cc1	-15	-1	-16	4	0	-37	x	x
Cc1cc(NC(=O)CN(C)CC(=O)Nc2ccc(Cl)c(C(F)(F)F)c2)no1	-7	10	-10	12	8	40*	3	0
O=C(Nc1ccc(Br)cc1)c1cnc[nH]1	-6	2	-4	1	1	-20	x	x
CC(C)(C)c1nc(SCC(=O)NNC(=O)c2ccccc2)c2ccccc2n1	-5	-2	-35	20	-1	-36	x	x
CCc1nnc(N2C(=O)c3ccccc3C2(O)c2ccccc2)s1 (stereo not given)	-1	0	-4	3	0	-21	x	x
CC(=O)Oc1ccc(C23CC4CC(CC(C4)C2)C3)cc1C(=O)O	-14	3	-2	28	2	-3	x	x
Cc1cccc2sc(NC(=O)CCNS(=O)(=O)c3cccs3)nc12	-20	18	20	39	11	31	17	4
O=[N+]([O-])c1ccc(Nc2ccc3ccccc3c2)nc1	-11	-2	0	35	-1	46*	22	4
COc1ccc(COC(=O)c2cccc(S(=O)(=O)N3CCN(C(C)=O)CC3)c2)cc1	-19	16	14	28	10	29	11	1
Cc1ccn2c(NCc3ccccc3)c(-c3cccc(SC4CCCCC4)c3)nc2c1	-2	-1	15	32	-1	56	18	-4
COc1ccc(NS(=O)(=O)c2ccc(N3CCCCC3)c(N)c2)cc1	-12	18	12	16	12	62*	20	65*
Cc1cnn2c(C3CC3)ccnc12	-22	1	3	10	1	22	2	-6
SMILES	OXTR potentiate	OXTR agonist	CHO parental Ca	OX1R antag-1	V1aR counter	OX1R antag-2	OX1R Fluo8 conf	CHO Ca triplic
COc1ccc(C(C)(C)NC(=O)C2CCC(=O)N(C3CCCC3)C2)cc1OC (stereo not given)	-10	0	5	34	-1	-2	x	x
COc1cccc(-c2sc3ccc(OC)cc3c2-c2ccc(OCCN(C)C)cc2)c1	-4	6	23	7	6	59*	37*	4
COc1ccc(C)cc1NC(=O)CSc1nnc(COc2ccccc2)n1Cc1ccco1	-14	4	14	23	12	43	-17	-14
CCOC(=O)c1oc2cc(O)c(CC)cc2c(=O)c1-c1cscn1	-7	1	-16	10	2	-15	x	x
CCc1ccc(OCC(=O)Nc2ccncc2)c(Br)c1	-22	12	27	4	7	28	x	x
CS(=O)(=O)c1ccc(C(=O)OCC(=O)NC(=O)C2COc3ccccc3O2)cc1[N+](=O)[O-] (stereo not given)	-9	10	-16	22	7	-4	x	x
N=C1/C(=C\c2coc3ccc(O)cc3c2=O)C(=O)N=C2SC=CN12	-26	47*	21	16	42*	32	26	30*
COc1nc(NCCc2ccc(OC)c(OC)c2)nc(Nc2ccccc2)n1	-12	-3	-19	23	-1	-26	x	x
COc1cc(/C=C/C(O)=C/C(=O)/C=C/c2ccc(O)cc2)ccc1O	-11	22*	25	4	21*	48	18	18
O=C(COC(=O)c1cc(=O)[nH]c2ccccc12)NCc1ccccc1	-3	2	-13	4	0	5	x	x
Cc1nn(-c2ccccc2)c(C)c1/C=N/NC(=O)c1cc(-c2cccs2)[nH]n1	-15	0	-15	51	0	41	65*	-11
CCOC(=O)CNC(=S)N1CCn2c(nc3ccccc32)C1	-11	-1	-4	15	2	-10	x	x
CCOc1ccc(NC(=O)COc2ccc(C(=O)NCc3cccc(OC)c3)cc2OC)cc1	-4	2	-8	3	5	-19	x	x
CC(C)(C)c1cc2nc(N)nc(N)n2n1	6	0	-12	-5	1	50*	6	5
CCOCCCNC(=O)C(Cc1ccccc1)NS(=O)(=O)c1cccc2nsnc12 (stereo not given)	10	-1	-20	39	-1	-4	x	x
COC(=O)c1c(NC(=O)C(C)C)sc2c1C(C(=O)OC)CC2 (stereo not given)	-5	-1	-14	30	0	-4	x	x
